# Results: ChEMBL document CHEMBL2424522, “Demonic axe-like conjugated alkynes in combating microbes” (2013)
# Tests used:
# Assay type in all cases: functional
# [1] = tested on: Pseudomonas aeruginosa; test: Antibacterial activity against Pseudomonas aeruginosa MTCC 741 by broth dilution method
# In short: (§1)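 Broth dilution per NCCL standards; all phosphorus ylides and conjugated alkynes tested in vitro.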
# [2] = tested on: Aspergillus flavus; test: Antifungal activity against Aspergillus flavus MTCC 277 at 50 ug/ml after 48 hrs by agar well diffusion method; conditions: MTCC 277, 48 h, read-out: IZ
# In short: (§2)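 Test samples and DMSO controls incubated at 27 °C for 48 h. Inhibition zone diameter measured in mm. Three to four replicates per treatment.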
# [3] = tested on: Candida albicans; test: Antifungal activity against Candida albicans MTCC 227 at 100 ug/ml after 48 hrs by agar well diffusion method; conditions: MTCC 227, 48 h, read-out: IZ; in short: as §2
# [4] = tested on: Saccharomyces cerevisiae; test: Antifungal activity against Saccharomyces cerevisiae MTCC 36 at 100 ug/ml after 48 hrs by agar well diffusion method; conditions: MTCC 36, 48 h, read-out: IZ; in short: as §2
# [5] = tested on: Saccharomyces cerevisiae; test: Antifungal activity against Saccharomyces cerevisiae MTCC 36 at 50 ug/ml after 48 hrs by agar well diffusion method; conditions: MTCC 36, 48 h, read-out: IZ; in short: as §2
# [6] = tested on: Klebsiella pneumoniae; test: Antibacterial activity against Klebsiella pneumoniae MTCC 618 by broth dilution method; in short: as §1
# [7] = tested on: Aspergillus flavus; test: Antifungal activity against Aspergillus flavus MTCC 277 at 100 ug/ml after 48 hrs by agar well diffusion method; conditions: MTCC 277, 48 h, read-out: IZ; in short: as §2
# [8] = tested on: Staphylococcus epidermidis; test: Antibacterial activity against Staphylococcus epidermidis MTCC 435 by broth dilution method; in short: as §1
# [9] = tested on: Aspergillus niger; test: Antifungal activity against Aspergillus niger MTCC 344 at 100 ug/ml after 48 hrs by agar well diffusion method; conditions: MTCC 344, 48 h, read-out: IZ; in short: as §2
# [10] = tested on: Staphylococcus aureus; test: Antibacterial activity against Staphylococcus aureus MTCC 96 by broth dilution method; in short: as §1
# [11] = tested on: Candida albicans; test: Antifungal activity against Candida albicans MTCC 227 at 50 ug/ml after 48 hrs by agar well diffusion method; conditions: MTCC 227, 48 h, read-out: IZ; in short: as §2
# [12] = tested on: Diutina rugosa; test: Antifungal activity against Candida rugosa NCIM 3462 at 100 ug/ml after 48 hrs by agar well diffusion method; conditions: NCIM 3462, 48 h, read-out: IZ; in short: as §2
# [13] = tested on: Escherichia coli; test: Antibacterial activity against Escherichia coli MTCC 443 by broth dilution method; in short: as §1
# [14] = tested on: Aspergillus niger; test: Antifungal activity against Aspergillus niger MTCC 344 at 50 ug/ml after 48 hrs by agar well diffusion method; conditions: MTCC 344, 48 h, read-out: IZ; in short: as §2
# [15] = tested on: Diutina rugosa; test: Antifungal activity against Candida rugosa NCIM 3462 at 50 ug/ml after 48 hrs by agar well diffusion method; conditions: NCIM 3462, 48 h, read-out: IZ; in short: as §2
# [16] = tested on: Bacillus subtilis; test: Antibacterial activity against Bacillus subtilis MTCC 441 by broth dilution method; in short: as §1
Compound,MIC [1],MIC [6],MIC [8],MIC [10],MIC [13],MIC [16],zone of inhibition at 50 µg/mL [2],zone of inhibition at 100 µg/mL [3],zone of inhibition at 100 µg/mL [4],zone of inhibition at 50 µg/mL [5],zone of inhibition at 100 µg/mL [7],zone of inhibition at 100 µg/mL [9],zone of inhibition at 50 µg/mL [11],zone of inhibition at 100 µg/mL [12],zone of inhibition at 50 µg/mL [14],zone of inhibition at 50 µg/mL [15]
N#CC#Cc1cc(F)c(Cl)nc1Cl,100 µg/mL,12.5 µg/mL,25 µg/mL,12.5 µg/mL,100 µg/mL,6.25 µg/mL,20 mm,16 mm,10 mm,0 mm,25 mm,24 mm,11 mm,11 mm,20 mm,0 mm
N#CC#Cc1cccnc1Cl,0.78 µg/mL,12.5 µg/mL,50 µg/mL,6.25 µg/mL,100 µg/mL,3.12 µg/mL,35 mm,28 mm,11 mm,0 mm,39 mm,30 mm,23 mm,29 mm,26 mm,23 mm
N#CC#Cc1ccc(Cl)nc1,0.78 µg/mL,3.12 µg/mL,6.25 µg/mL,1.56 µg/mL,100 µg/mL,1.56 µg/mL,44 mm,40 mm,10 mm,0 mm,47 mm,43 mm,35 mm,28 mm,39 mm,33 mm

# Continued, in another order:
MIC [1],MIC [6],MIC [8],MIC [10],MIC [13],MIC [16],Compound,zone of inhibition at 50 µg/mL [2],zone of inhibition at 100 µg/mL [3],zone of inhibition at 100 µg/mL [4],zone of inhibition at 50 µg/mL [5],zone of inhibition at 100 µg/mL [7],zone of inhibition at 100 µg/mL [9],zone of inhibition at 50 µg/mL [11],zone of inhibition at 100 µg/mL [12],zone of inhibition at 50 µg/mL [14],zone of inhibition at 50 µg/mL [15]
0.78 µg/mL,6.25 µg/mL,50 µg/mL,1.56 µg/mL,100 µg/mL,6.25 µg/mL,CCOC(=O)C#Cc1ccc(Cl)nc1,20 mm,20 mm,29 mm,25 mm,25 mm,29 mm,15 mm,15 mm,25 mm,10 mm
> 150 µg/mL,> 150 µg/mL,> 150 µg/mL,> 150 µg/mL,> 150 µg/mL,> 150 µg/mL,CCOC(=O)C#CC(C)(C)C,0 mm,0 mm,0 mm,0 mm,0 mm,0 mm,0 mm,0 mm,0 mm,0 mm
> 150 µg/mL,> 150 µg/mL,> 150 µg/mL,> 150 µg/mL,> 150 µg/mL,> 150 µg/mL,CCOC(=O)C#Cc1ccccc1C,0 mm,0 mm,0 mm,0 mm,0 mm,0 mm,0 mm,0 mm,0 mm,0 mm
